The nature of data set [1]: Lipophilicity at pH 5. To be noted: buffer, read-out: Log D5.0. In kind it is physicochemical. In outline: (§1)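 Octanol/buffer shake partition: phosphate buffer pH 7.4 or acetate buffer pH 5.0, phases mutually presaturated; compound at 50–250 μg/mL in buffer. Aqueous phase shaken with octanol 30 min, centrifuged 3000 rpm 10 min. Aqueous peak areas before and after partitioning by reversed-phase C8 HPLC (acetonitrile–acetate pH 4, 80:20; 60 °C; UV 254 nm).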

Data set [2] is described as follows: Lipophilicity at pH 7.4. To be noted: buffer, read-out: Log D7.4. Type of data set: physicochemical. An outline of the steps:
as §1

The test system of data set [3] is L6. Put plainly: In vitro cytotoxicity against mammalian L6 cells was determined. In kind it is functional, cell-based. To be noted: Rattus norvegicus. In outline: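 L6 cells, 10⁴ per well, exposed to a range of inhibitor concentrations for up to 5 days. Proliferation read by XTT colorimetric assay; inhibition relative to DMSO-treated controls; IC50 reported.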

For data set [4], the system named is Plasmodium falciparum. The experiment in a line: In vitro antimalarial activity against Thai strain of Plasmodium falciparum. Type of data set: functional, organism-based. An outline of the steps: (§2)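 P. falciparum kept on human erythrocytes; CQ-sensitive Thai and CQ-resistant FcB1 and K1 strains. Drugs diluted serially in culture medium, added to asynchronous cultures (1% parasitemia, 1% hematocrit) for 24 h at 37 °C, then 0.5 μCi [³H]hypoxanthine per well for 24 h more. Uptake compared with drug-free controls; IC50 from concentration–response curve, mean ± SD of independent experiments. DMSO ≤0.1%.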

Data set [5] deals with Plasmodium falciparum. Put plainly: In vitro antimalarial activity against Plasmodium falciparum FcB1. In kind it is functional, organism-based. In outline: as §2
Data set [6] concerns Plasmodium falciparum. Put plainly: In vitro antimalarial activity against Plasmodium falciparum K1. Type of data set: functional, organism-based. An outline of the steps:
as §2

The nature of data set [7]: Food vacuolar accumulation ratio was determined. In kind it is functional. In outline: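 Calculated, not measured: VAR from the compound's pKa values, assuming vacuolar pH 5.0 and external pH 7.4.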
The test system of data set [8] is Plasmodium falciparum. Put plainly: Resistance index as ratio of IC50 for Plasmodium falciparum FcB1 and Thai strains. In kind it is functional.
Data set [9] deals with Plasmodium falciparum. Put plainly: Resistance index as IC50 for Plasmodium falciparum K1 and Thai strains. In kind it is functional.
Data set [10] has as its system L6. Put plainly: Selectivity IC50 index against Plasmodium falciparum K1 compared to L6 cells. Type of data set: functional.

In the case of `COc1ccc2nc(NCCCN3CCN(CCCNc4nc5ccc(OC)cc5n5cccc45)CC3)c3cccn3c2c1`, the values for the logD in data set [1] and in data set [2] were 1.88 and 4.67, respectively. The IC50 was 4060 nM in [3], 40 nM in data set [4], 130 nM in data set [5] and 80 nM in data set [6]. The Ratio came out at 72500 in data set [7], 3.2 in data set [8], 2 in data set [9] and 52.7 in [10].
For `COc1ccc2nc(NCCCN(C)CCCNc3nc4ccc(OC)cc4n4cccc34)c3cccn3c2c1`, the results for the logD in data set [1] and in data set [2] were 0.41 and 3.41, respectively. In addition, the IC50 in [3] was 3790 nM; in data set [4], 120 nM; in [5], 320 nM; in data set [6], 200 nM. Also, the Ratio in data set [7] amounted to 42100; in data set [8], 2.7; in [9], 1.7; in data set [10] it was 19.2.
`c1cc2c(NCCCN3CCN(CCCNc4nc5ccsc5n5cccc45)CC3)nc3ccsc3n2c1`: the midpoint of inhibition in data set [5], the IC50, lay at 930 nM.
Consider `Clc1ccc2nc(NCCCN3CCN(CCCNc4nc5ccc(Cl)cc5n5cccc45)CC3)c3cccn3c2c1`, for which the logD worked out at 3.43 in data set [1] and 4.92 in data set [2]. Moreover, the IC50 in [3] turned out to be 4010 nM; in [4], 280 nM; in [5], 640 nM; in [6] it was 480 nM. Besides, the Ratio turned out to be 2100 in data set [7], 2.3 in data set [8], 1.7 in [9] and 8.2 in [10].
In the case of `c1ccc2c(c1)nc(NCCCN1CCN(CCCNc3nc4ccccc4n4cccc34)CC1)c1cccn12`, the logD is 1.31 in data set [1] and 2.52 in data set [2]. The IC50 was 5040 nM in [3], 80 nM in data set [4], 290 nM in [5] and 370 nM in data set [6]. The Ratio is 409000 in data set [7], 3.6 in data set [8], 4.6 in [9] and 13.6 in data set [10].
Consider `COc1ccc2nc(NCCCN3CCN(CCCNc4nc5ccc(OC)nc5n5cccc45)CC3)c3cccn3c2n1`, for which the logD in [1] worked out at 3.97; in data set [2], 4.73. In data set [5], this compound registered an IC50 of 600 nM. Also, in [7], the Ratio came out at 33000.
Regarding `COc1ccc2c(c1)nc(NCCCNCCCNc1nc3cc(OC)ccc3n3cccc13)c1cccn12`, the logD came to 0.8 in data set [1] and 2.76 in data set [2]. For the same compound, the IC50 amounted to 2980 nM in data set [3], 40 nM in data set [4], 190 nM in [5] and 110 nM in data set [6]. Also, the Ratio is 104000 in data set [7], 4.7 in [8], 2.7 in [9] and 26.6 in data set [10].
As to `CCN(CC)CCCC(C)Nc1nc2ccccc2n2cccc12` (stereo not given), the IC50 in [3] was above 20000 nM; in [4] it was 2950 nM; in data set [5], 4970 nM; in data set [6], 4340 nM. Also, the Ratio was 1.7 in data set [8], 1.5 in data set [9] and above 4.6 in data set [10].
As to `CN(CCCNc1nc2ccc(Cl)cc2n2cccc12)CCCNc1nc2ccc(Cl)cc2n2cccc12`, the logD is 3.5 in data set [1] and 4.44 in [2]. The IC50 was 4950 nM in [3], 400 nM in data set [4], 1010 nM in data set [5] and 700 nM in [6]. Moreover, the Ratio in data set [7] stood at 1800; in data set [8], 2.5; in [9], 1.8; in data set [10], 7.1.
`COc1ccc2nc(NCCCNCCCNc3nc4ccc(OC)cc4n4cccc34)c3cccn3c2c1`: the logD in [1] is 0.93; in data set [2], 2.58. For the same compound, the IC50 in data set [3] stood at 3620 nM; in data set [4] it was 140 nM; in data set [5], 300 nM; in data set [6], 330 nM. In addition, the Ratio in data set [7] stood at 41700; in data set [8], 2.1; in [9], 2.4; in [10], 11.
Turning to `COc1ccc2c(c1)nc(NCCCN(C)CCCNc1nc3cc(OC)ccc3n3cccc13)c1cccn12`, the values for the logD in data set [1] and in [2] were 0.93 and 3.55, respectively. The half-maximal inhibitory concentration (IC50) was determined as 5740 nM in [3], 50 nM in data set [4], 110 nM in data set [5] and 50 nM in [6]. Further, the Ratio is 105000 in data set [7], 2.2 in data set [8], 1 in data set [9] and 106.3 in [10].
With `CCN(CC)CCCC(C)Nc1nc2cc(OC)ccc2n2cccc12` (stereo not given), the IC50 is above 20000 nM in data set [3], 830 nM in data set [4], 2470 nM in data set [5] and 1780 nM in [6]. For the same compound, the Ratio in data set [8] was 3; in [9], 2.1; in data set [10], above 11.2.
`COc1ccc2c(c1)nc(NCCCN1CCN(CCCNc3nc4cc(OC)ccc4n4c(Cl)ccc34)CC1)c1ccc(Cl)n12`: the logD in data set [1] was determined as 4.17; in data set [2], 5.74. Further, the IC50 amounted to 3070 nM in data set [3], 250 nM in [4], 720 nM in data set [5] and 330 nM in [6]. The Ratio was determined as 900 in [7], 2.9 in data set [8], 1.32 in [9] and 9.3 in data set [10].
On to `c1cnc2c(c1)nc(NCCCN1CCN(CCCNc3nc4cccnc4n4cccc34)CC1)c1cccn12`, for which the results for the logD in data set [1] and in [2] were 2.22 and 5.05, respectively. In [5], the IC50 is 1090 nM. For the same compound, the Ratio in data set [7] was determined as 100.
In the case of `CCN(CC)CCCC(C)Nc1nc2ccc(Cl)cc2n2cccc12` (stereo not given), the IC50 in [3] was 17300 nM; in [4] it was 1940 nM; in data set [5], 4790 nM; in data set [6] it was 3060 nM. Further, the Ratio is on record as 2.5 in [8], 1.6 in data set [9] and 5.6 in data set [10].
On to `COc1ccc2c(c1)nc(NCCCN1CCN(CCCNc3nc4cc(OC)ccc4n4cccc34)CC1)c1cccn12`, for which the logD in data set [1] was found to be 2.15; in data set [2], 3.72. For the same compound, the IC50 worked out at 1320 nM in data set [3], 30 nM in [4], 130 nM in [5] and 80 nM in data set [6]. Also, the Ratio in [7] stood at 187000; in data set [8] it was 4.3; in [9], 2.7; in data set [10] it was 17.4.
With `Clc1ccc2nc(NCCCNCCCNc3nc4ccc(Cl)cc4n4cccc34)c3cccn3c2c1`, the logD came to 3.16 in data set [1] and 5.06 in data set [2]. Also, the IC50 in [3] turned out to be 4810 nM; in [4] it was 470 nM; in data set [5] it was 1140 nM; in data set [6], 790 nM. The Ratio in data set [7] worked out at 1600; in [8], 2.4; in data set [9], 1.7; in data set [10] it was 6.1.
For the compound `CN(CCCNc1nc2ccccc2n2cccc12)CCCNc1nc2ccccc2n2cccc12`, the logD in [1] is 1.56; in data set [2], 4.12. For the same compound, the IC50 came out at 6200 nM in [3], 120 nM in data set [4], 480 nM in [5] and 280 nM in data set [6]. The Ratio was 226000 in [7], 4 in data set [8], 2.3 in [9] and 22.1 in [10].
